Three molecules from ChEMBL document CHEMBL1125374, “Novel anticancer prodrugs of butyric acid. 2” (J Med Chem, 1992) can be followed below.

The subject of data set [1] is B16-F10. The data set is described as follows: Inhibitory activity on growth of B16F10.9 melanoma cell line. It counts as functional, cell-based. To be noted: Mus musculus. The method, boiled down:
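B16F10.9 melanoma cells (4 x 10^4) seeded in 35-mm dishes in RPMI/10% FCS at 37 °C, 5% CO2. Compound added 6 h after seeding. On day 4 cells detached in PBS with 1 mM EDTA and counted electronically. IC50 read from viable cell number vs log concentration.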

Data set [2] in a line: Lethal dose was determined. It counts as toxicity. The note with it: mouse. The method, boiled down: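 Acute toxicity in male and female BALB/c mice (3 experiments) and C57Bl mice (2 experiments), 6-8 weeks old, weighing 20 ± 0.5 g, in groups of 10. Each mouse got a single injection of 0.125-2.5 g/kg in propylene glycol, and LD50 was taken from mortality.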
The next data set relates to HL-60. In words: Concentration required for 50% proliferation inhibition of human promyelocytic HL-60 cell line. It counts as functional, cell-based. The method, boiled down: (§1)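 Cells grown in RPMI with 10% fetal calf serum and 2 mM glutamine at 37 °C, 5% CO2. HL-60 (human promyelocytic) and WEHI (murine myelomonocytic) cells exposed to a titration of compound for 24 h. [3H]thymidine pulsed at 1 µCi/well during the last 14 h. Acid-insoluble counts collected on glass-fibre filters. IC50 taken from percent incorporation vs log concentration. At least two independent experiments.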

A further data set has as its system WEHI. In words: Concentration required for 50% proliferation inhibition of myelomonocytic WEHI cell line. To be noted: Mus musculus. It counts as functional, cell-based. The method, boiled down:
as §1

Data set [3] deals with B16-F10. The data set is described as follows: Effect on metastases of B16F10.9 melanoma cells (intraperitoneally implanted) in B6C3F1/OLAC/HSD mice was observed after administration of 50 mg/kg dose. It counts as functional, Mus musculus. To be noted: route intraperitoneal.
Data set [4] concerns B16-F10. The data set is described as follows: Effect on appearance of B16F10.9 colonies in semisolid agar. It counts as functional, cell-based. To be noted: Mus musculus. The method, boiled down: (§2)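 B16F10.9 cells (10^3) plated in the upper layer of a 0.6 mL RPMI soft-agar bilayer. Lower layer: conditioned medium 40, FCS 10, horse serum 15, agar 0.5 (% v/v). Upper layer: FCS 20, horse serum 20, agar 0.36. Compound added to the upper layer. Aggregates of more than 20 cells scored as colonies by inverted microscope after 7 days.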

In data set [5] the test system is B16-F10. In words: Effect on metastases of B16F10.9 melanoma cells (intravenously injected) was observed after administration of 50 mg/kg dose. To be noted: route intraperitoneal.
The subject of data set [6] is B16-F10. The data set is described as follows: Effect on metastases of B16F10.9 melanoma cells (intravenously injected) in C57BL/6 mice was observed after administration of 12.5 mg/kg. To be noted: route intraperitoneal.
For data set [7], the system named is B16-F10. The data set is described as follows: Effect on metastases of B16F10.9 melanoma cells (intravenously injected) in C57BL/6 mice was observed after administration of 25 mg/kg dose. The note with it: route intraperitoneal.
Data set [8] has as its system B16-F10. Described as above. To be noted: route intraperitoneal. The source holds these as a separate data set.
The subject of data set [9] is B16-F10. The data set is described as follows: Effect on metastases of B16F10.9 melanoma cells (intravenously injected) in C57BL/6 mice was observed after administration of 100 mg/kg dose. The note with it: route intraperitoneal.
Data set [10] has as its system B16-F10. The data set is described as above. To be noted: route intraperitoneal. This is another data set of the same source.
The subject of data set [11] is B16-F10. The data set is described as follows: Effect on metastases of B16F10.9 melanoma cells (intravenously inoculated) in C57BL/6 mice was observed after administration of 12.5 mg/kg dose. The note with it: route intravenous.
In data set [12] the test system is B16-F10. In words: Effect on appearance of B16F10.9 colonies in semisolid agar at 1 mM. It counts as functional, Mus musculus. The method, boiled down: as §2

Turning to `CCCC(=O)OCOC(=O)C(C)(C)C` [AN-9], the IC50 was found to be 82 µM in the data set on B16-F10 [1], 49.5 µM in the data set with HL-60, 75 µM in the data set on WEHI and 60 µM in the data set with B16-F10 [4]. This molecule also returned an LD50 in data set [2] of 1360 mg/kg. Besides, the “No. of lung lesions” value was found to be 66.6 in the data set with B16-F10 [3], 97.89 in the data set on B16-F10 [6], 72.38 with B16-F10 [7] and 140 in the data set on B16-F10 [9]. Moreover, the Lung weight in the data set with B16-F10 [5] came to 0.0929 g; in the data set on B16-F10 [8], 0.135 g; with B16-F10 [10] it was 0.269 g; in the data set with B16-F10 [11], 0.1571 g.

As to `CCCC(=O)O` [BUTYRIC ACID], in the data set with B16-F10 [12], the Decrease turned out to be 22%. Moreover, the values for the IC50 in the data set on B16-F10 [1], in the data set on HL-60 and with WEHI were 933 µM, 1520 µM and 850 µM, respectively.

For the molecule `O=P1(N(CCCl)CCCl)NCCCO1` (stereo not drawn) [CYCLOPHOSPHAMIDE ANHYDROUS], the “No. of lung lesions” value in the data set on B16-F10 [3] is 56.38.
